According to ChEMBL document CHEMBL4014308, “Amphiphilic Tobramycin-Lysine Conjugates Sensitize Multidrug Resistant Gram-Negative Bacteria to Rifampicin and Minocycline” (J Med Chem, 2017):

Columns and labels:
Pseudomonas aeruginosa [1] = assay: Potentiation of minocycline-induced antibacterial activity against multidrug/extremely drug-resistant/colistin-susceptible Pseudomonas aeruginosa isolate P262-101856 infected in Galleria mellonella assessed as mortality at 12.5 to 37.5 mg/kg after 24 hrs relative to control; assay type: functional
How it was run: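 Galleria mellonella larvae (~250 mg, used within 7 days), 15 per group, injected with 10 µL XDR P. aeruginosa P262 suspension (1.0×10^3 CFU/mL in PBS). At 2 h, a single 10 µL injection of combination at 12.5 + 12.5, 25 + 25 or 37.5 + 37.5 mg/kg; PBS vehicle control. Kept at 37 °C and survival scored over 24 h.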

Pseudomonas aeruginosa [2] = assay: Potentiation of rifampicin-induced antibacterial activity against Pseudomonas aeruginosa PAO200 harboring MexAB-oprM deletion mutant after 18 hrs by checkerboard assay; assay type: functional
How it was run: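 Checkerboard in Mueller-Hinton broth: antibiotic serially diluted along one axis and adjuvant along the other (10 × 7 matrix). Inoculum from a 0.5 McFarland saline suspension diluted 1:50 in MHB; 18 h at 37 °C, then plate read. MIC is the lowest concentration with no growth. FIC of each agent is its concentration in a no-growth well divided by its MIC alone; FIC index is the sum of both. FIC index ≤0.5 counts as synergy.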

In the case of Cl.Cl.Cl.Cl.Cl.Cl.Cl.NCCCC[C@H](N)C(=O)N(CCCCCCCCCCCCO[C@@H]1[C@@H](O[C@H]2O[C@H](CO)[C@@H](O)[C@H](N)[C@H]2O)[C@H](N)C[C@H](N)[C@H]1O[C@H]1O[C@H](CN)[C@@H](O)C[C@H]1N)Cc1c2ccccc2c(Cl)c2ccccc12, the mortality (Pseudomonas aeruginosa [1]) is reported as 100% and the “fractional inhibitory concentration index (FICI)” value (Pseudomonas aeruginosa [2]) is reported as 0.129.
